These results are taken from ChEMBL document CHEMBL1152519, “Synthesis, structural activity-relationships, and biological evaluation of novel amide-based allosteric binding site antagonists in NR1A/NR2B N-methyl-D-aspartate receptors” (Bioorg Med Chem, 2009).

Activity calls are given as the source filed them. The calls are words filed in the database; no cut-off is given here.

In data set [1] the target is Glutamate receptor ionotropic, NMDA 1/NMDA 2B (Mus musculus) (UniProt P35438+Q01097). The experiment in a line: Antagonist activity at mouse recombinant NR1/NR2B receptor expressed in Xenopus laevis oocytes assessed as inhibition of glutamate/glycine-induced current at 3 uM by two electrode voltage clamp method. Format: functional, cell-based. To be noted: Oocyte.
Data set [2] has as its target Glutamate NMDA receptor; Grin1/Grin2c (Rattus norvegicus, UniProt P35439+Q00961). The experiment in a line: Antagonist activity at rat recombinant NR1/NR2C receptor expressed in Xenopus laevis oocytes assessed as inhibition of glutamate/glycine-induced current by two electrode voltage clamp method. Format: functional, cell-based, Oocyte. The method in brief:
(§1)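 Xenopus oocytes expressing NR1/NR2 (wild type or amino terminal domain deletion mutant) recorded by TEVC at −40 mV, room temperature, pH 7.4–7.6, with EDTA 10 μM. Maximal glutamate/glycine applied alone, then with 5–8 successive compound concentrations. Leak-corrected; responses under 50 nA excluded. IC50 from fitted composite curve. NR1/NR2A oocytes were pre-incubated in 50 μM BAPTA-AM.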
(In general: Two-electrode voltage clamp is typically applied to oocytes expressing channels or transporters.)

The target in data set [3] is Ionotropic glutamate receptor NMDA 1/2D (Rattus norvegicus, UniProt P35439+Q62645). The experiment in a line: Antagonist activity at rat recombinant NR1/NR2D receptor expressed in Xenopus laevis oocytes assessed as inhibition of glutamate/glycine-induced current by two electrode voltage clamp method. Format: functional, cell-based, Oocyte. Put shortly:
as §1

For data set [4], the target named is Glutamate receptor ionotropic, kainate 2 (Rattus norvegicus) (UniProt P42260). The experiment in a line: Antagonist activity at rat recombinant GluR6 expressed in Xenopus laevis oocytes assessed as inhibition of concanavalin A/glutamate-induced current at 3 uM by two electrode voltage clamp method. Format: functional, cell-based. To be noted: Oocyte. Put shortly: (§2)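 Oocytes expressing homomeric GluR6 (5–10 ng cRNA) pretreated 5 min with 10 μM concanavalin-A. Currents evoked by 100 μM glutamate at −40 mV, with or without 3 μM compound, and given as percent of control. Mean ± SEM of 4–10 oocytes; paired t-test.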

Data set [5] addresses Glutamate receptor 1 (Rattus norvegicus) (UniProt P19490). The experiment in a line: Antagonist activity at rat recombinant GluR1 expressed in Xenopus laevis oocytes assessed as inhibition of glutamate-induced current at 3 uM by two electrode voltage clamp method. Format: functional, cell-based. The conditions noted are these: Oocyte. The method in brief:
(§3)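 GluR1 homomers expressed from 5–10 ng cRNA in Xenopus oocytes. Clamped at −40 mV. Currents evoked by 100 μM glutamate with 3 μM compound, expressed as % of control without compound. Mean ± SEM, 4–10 oocytes; paired t-test.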

For data set [6], the target named is T1, Glutamate NMDA receptor; Grin1/Grin2b (Rattus norvegicus) (UniProt P35439+Q00960). The experiment in a line: Antagonist activity at rat recombinant NR1/NR2B receptor expressed in Xenopus laevis oocytes assessed as noncompetitive inhibition of glutamate/glycine-induced current at 0.054 uM by two electrode voltage clamp method. Format: functional, cell-based. To be noted: Oocyte. Put shortly:
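TEVC on rat NR1/NR2B oocytes at −40 mV. Inhibition by 0.054 μM compound measured while glutamate or glycine was raised 10-fold above the control 50 μM glutamate/30 μM glycine. Response given as percent of control; n = 4.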

Data set [7] concerns the target Glutamate NMDA receptor; Grin1/Grin2b (Rattus norvegicus, UniProt P35439+Q00960). The experiment in a line: Antagonist activity at wild type rat NR1/NR2B receptor expressed in Xenopus laevis oocytes assessed as inhibition of glutamate/glycine-induced current by two electrode voltage clamp method. Format: functional, cell-based, Oocyte. Put shortly:
as §1

Another data set has as its system Oocyte. The experiment in a line: Antagonist activity at rat NR1/NR2B receptor deltaATD mutant expressed in Xenopus laevis oocytes assessed as inhibition of glutamate/glycine-induced current at 0.01 to 100 uM by two electrode voltage clamp method. Format: functional, cell-based. Put shortly: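 Oocytes express NR1/NR2B amino-terminal-domain mutants (mouse D101A point mutant; rat ATD deletion). Concentration–effect curves were recorded by two-electrode voltage clamp at −40 mV and 23 °C, with 50 μM glutamate plus 30 μM glycine. Each step is compound plus agonists, expressed relative to agonists alone.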

In the next data set the test system is MDCK. The experiment in a line: Apparent permeability from basolateral to apical side of MDR1-expressing MDCK cells at 5 uM after 2 hrs by LC-MS/MS analysis. Format: ADME, cell-based, Canis lupus familiaris. The conditions noted are these: dog. Put shortly:
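MDR1-MDCK monolayers grown 7–11 days on Transwells. Compound at 5 μM in HBSS pH 7.4 (final DMSO ≤1%) added apically (A–B) or basally (B–A). Incubated 2 h at 37 °C; both compartments quantified by LC–MS/MS against a >4-point calibration. Papp given in ×10−6 cm/s; efflux ratio = B–A/A–B. Duplicates.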

Data set [8] has as its target Glutamate NMDA receptor; Grin1/Grin2a (Rattus norvegicus) (UniProt P35439+Q00959). The experiment in a line: Antagonist activity at rat recombinant NR1/NR2A receptor expressed in Xenopus laevis oocytes assessed as inhibition of glutamate/glycine-induced current at 3 uM by two electrode voltage clamp method relative to control. Format: functional, cell-based. To be noted: Oocyte. The method in brief: (§4)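 Xenopus oocytes injected with NR1-1a (3–5 ng) plus NR2A, 2B, 2C or 2D cRNA (7–10 ng), kept at 15 °C. Voltage clamp at −40 mV. Responses to 50 μM glutamate + 30 μM glycine with 3 μM compound, as % of response without compound. NR2A oocytes pre-loaded with 50 μM BAPTA-AM. Mean ± SEM, 4–10 oocytes; paired t-test.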

Data set [9] concerns the target T1, Glutamate NMDA receptor; Grin1/Grin2b (Rattus norvegicus). The experiment in a line: Antagonist activity at rat recombinant NR1/NR2B receptor expressed in Xenopus laevis oocytes assessed as inhibition of glutamate/glycine-induced current at 3 uM by two electrode voltage clamp method relative to control. The conditions noted are these: Oocyte. Format: functional, cell-based. The method in brief: as §4

Data set [10] addresses Glutamate NMDA receptor; Grin1/Grin2c (Rattus norvegicus) (UniProt P35439+Q00961). The experiment in a line: Antagonist activity at rat recombinant NR1/NR2C receptor expressed in Xenopus laevis oocytes assessed as inhibition of glutamate/glycine-induced current at 3 uM by two electrode voltage clamp method relative to control. Format: functional, cell-based. To be noted: Oocyte. Put shortly: as §4

The target of data set [11] is Ionotropic glutamate receptor NMDA 1/2D (Rattus norvegicus) (UniProt P35439+Q62645). The experiment in a line: Antagonist activity at rat recombinant NR1/NR2D receptor expressed in Xenopus laevis oocytes assessed as inhibition of glutamate/glycine-induced current at 3 uM by two electrode voltage clamp method relative to control. Format: functional, cell-based. To be noted: Oocyte. The method in brief:
as §4

Data set [12] concerns the target Glutamate receptor 1 (Rattus norvegicus) (UniProt P19490). The experiment in a line: Antagonist activity at rat recombinant GluR1 expressed in Xenopus laevis oocytes assessed as inhibition of glutamate-induced current at 3 uM by two electrode voltage clamp method relative to control. To be noted: Oocyte. Format: functional, cell-based. The method in brief:
as §3

Data set [13] addresses Glutamate receptor ionotropic, kainate 2 (Rattus norvegicus) (UniProt P42260). The experiment in a line: Antagonist activity at rat recombinant GluR6 expressed in Xenopus laevis oocytes assessed as inhibition of concanavalin A/glutamate-induced current at 3 uM by two electrode voltage clamp method relative to control. Format: functional, cell-based. The conditions noted are these: Oocyte. The method in brief:
as §2

For data set [14], the target named is Glutamate receptor ionotropic, NMDA 2B (Rattus norvegicus, UniProt Q00960). The experiment in a line: Displacement of [3H]ifenprodil form NR2B receptor in Wistar rat cerebral cortex membrane. Format: tissue-based.
The next data set concerns the target hERG (KCNH2) (Homo sapiens, UniProt Q12809). The experiment in a line: Displacement of [3H]astemizole from human recombinant ERG expressed in HEK293 cells at 10 uM. Format: cell-based. To be noted: HEK293 cells expressing human recombinant ERG, probe [3H]astemizole, read-out: Activity. (Loss of bound radioactivity is the signal in a displacement assay; it reports binding, not function.)

The target of data set [15] is T1, Glutamate NMDA receptor; Grin1/Grin2b (Rattus norvegicus). The experiment in a line: Antagonist activity at rat recombinant NR1/NR2B receptor expressed in Xenopus laevis oocytes assessed as inhibition of glutamate/glycine-induced current at 3 uM by two electrode voltage clamp method. The conditions noted are these: Oocyte. Format: functional, cell-based. Put shortly: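 Oocytes (stage V–VI, Xenopus laevis) injected with NR1 and NR2 cRNA, held 1–7 d at 15 °C. TEVC at −40 mV, 23 °C, in 90 NaCl/1 KCl/10 HEPES/0.5 BaCl2 (mM) plus 10 μM EDTA. Current to 50 μM glutamate plus 30 μM glycine with 3 μM compound, given as percent of control; 4–10 oocytes.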

Glutamate receptor 1 (Rattus norvegicus), sequence (P19490 whole entry): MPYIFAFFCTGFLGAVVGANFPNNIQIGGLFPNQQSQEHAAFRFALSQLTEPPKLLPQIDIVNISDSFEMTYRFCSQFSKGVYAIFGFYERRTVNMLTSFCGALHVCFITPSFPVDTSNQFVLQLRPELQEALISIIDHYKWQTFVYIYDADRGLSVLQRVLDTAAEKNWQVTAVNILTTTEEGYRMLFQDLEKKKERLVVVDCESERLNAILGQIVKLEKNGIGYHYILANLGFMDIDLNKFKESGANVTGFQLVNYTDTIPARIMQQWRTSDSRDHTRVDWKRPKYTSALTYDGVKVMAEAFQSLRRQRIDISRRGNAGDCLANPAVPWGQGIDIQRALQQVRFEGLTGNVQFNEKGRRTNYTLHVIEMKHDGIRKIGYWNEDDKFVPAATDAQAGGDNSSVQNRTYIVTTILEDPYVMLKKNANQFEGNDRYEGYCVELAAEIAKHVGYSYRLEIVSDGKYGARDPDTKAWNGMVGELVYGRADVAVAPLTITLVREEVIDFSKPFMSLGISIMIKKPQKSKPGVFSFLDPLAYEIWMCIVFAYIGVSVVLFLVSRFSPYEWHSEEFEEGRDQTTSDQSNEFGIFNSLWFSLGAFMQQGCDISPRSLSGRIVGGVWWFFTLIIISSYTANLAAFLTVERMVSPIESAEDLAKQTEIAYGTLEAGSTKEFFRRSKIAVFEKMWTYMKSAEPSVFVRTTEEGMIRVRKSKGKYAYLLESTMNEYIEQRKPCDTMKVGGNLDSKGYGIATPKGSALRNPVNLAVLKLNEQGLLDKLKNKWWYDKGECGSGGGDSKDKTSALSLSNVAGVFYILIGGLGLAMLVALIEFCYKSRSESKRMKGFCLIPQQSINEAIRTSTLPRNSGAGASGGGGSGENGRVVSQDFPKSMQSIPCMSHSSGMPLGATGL
Glutamate receptor ionotropic, kainate 2 (Rattus norvegicus), sequence (P42260 whole entry): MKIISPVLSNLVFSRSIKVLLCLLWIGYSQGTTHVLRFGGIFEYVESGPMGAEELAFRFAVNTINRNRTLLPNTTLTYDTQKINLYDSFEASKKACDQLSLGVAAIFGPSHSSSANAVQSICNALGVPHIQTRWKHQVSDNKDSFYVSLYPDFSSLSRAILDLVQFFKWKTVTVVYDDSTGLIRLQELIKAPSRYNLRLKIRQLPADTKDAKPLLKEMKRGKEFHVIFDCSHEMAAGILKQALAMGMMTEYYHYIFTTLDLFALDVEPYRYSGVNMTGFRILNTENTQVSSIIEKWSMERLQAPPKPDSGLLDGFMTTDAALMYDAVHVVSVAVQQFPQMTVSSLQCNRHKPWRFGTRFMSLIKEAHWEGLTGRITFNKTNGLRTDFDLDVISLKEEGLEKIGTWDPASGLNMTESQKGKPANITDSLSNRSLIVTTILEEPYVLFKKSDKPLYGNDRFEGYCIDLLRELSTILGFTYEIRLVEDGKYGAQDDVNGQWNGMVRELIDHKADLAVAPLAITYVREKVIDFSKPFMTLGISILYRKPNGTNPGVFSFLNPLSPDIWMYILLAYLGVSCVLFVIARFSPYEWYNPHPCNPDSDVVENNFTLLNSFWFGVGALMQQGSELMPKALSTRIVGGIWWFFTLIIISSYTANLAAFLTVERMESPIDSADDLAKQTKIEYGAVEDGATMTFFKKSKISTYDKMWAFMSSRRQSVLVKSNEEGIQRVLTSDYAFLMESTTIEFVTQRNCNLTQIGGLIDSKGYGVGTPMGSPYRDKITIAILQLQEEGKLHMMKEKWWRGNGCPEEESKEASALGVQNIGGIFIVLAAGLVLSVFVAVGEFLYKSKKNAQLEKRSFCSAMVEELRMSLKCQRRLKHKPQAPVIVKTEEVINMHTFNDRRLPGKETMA
hERG (KCNH2), sequence (Q12809 whole entry): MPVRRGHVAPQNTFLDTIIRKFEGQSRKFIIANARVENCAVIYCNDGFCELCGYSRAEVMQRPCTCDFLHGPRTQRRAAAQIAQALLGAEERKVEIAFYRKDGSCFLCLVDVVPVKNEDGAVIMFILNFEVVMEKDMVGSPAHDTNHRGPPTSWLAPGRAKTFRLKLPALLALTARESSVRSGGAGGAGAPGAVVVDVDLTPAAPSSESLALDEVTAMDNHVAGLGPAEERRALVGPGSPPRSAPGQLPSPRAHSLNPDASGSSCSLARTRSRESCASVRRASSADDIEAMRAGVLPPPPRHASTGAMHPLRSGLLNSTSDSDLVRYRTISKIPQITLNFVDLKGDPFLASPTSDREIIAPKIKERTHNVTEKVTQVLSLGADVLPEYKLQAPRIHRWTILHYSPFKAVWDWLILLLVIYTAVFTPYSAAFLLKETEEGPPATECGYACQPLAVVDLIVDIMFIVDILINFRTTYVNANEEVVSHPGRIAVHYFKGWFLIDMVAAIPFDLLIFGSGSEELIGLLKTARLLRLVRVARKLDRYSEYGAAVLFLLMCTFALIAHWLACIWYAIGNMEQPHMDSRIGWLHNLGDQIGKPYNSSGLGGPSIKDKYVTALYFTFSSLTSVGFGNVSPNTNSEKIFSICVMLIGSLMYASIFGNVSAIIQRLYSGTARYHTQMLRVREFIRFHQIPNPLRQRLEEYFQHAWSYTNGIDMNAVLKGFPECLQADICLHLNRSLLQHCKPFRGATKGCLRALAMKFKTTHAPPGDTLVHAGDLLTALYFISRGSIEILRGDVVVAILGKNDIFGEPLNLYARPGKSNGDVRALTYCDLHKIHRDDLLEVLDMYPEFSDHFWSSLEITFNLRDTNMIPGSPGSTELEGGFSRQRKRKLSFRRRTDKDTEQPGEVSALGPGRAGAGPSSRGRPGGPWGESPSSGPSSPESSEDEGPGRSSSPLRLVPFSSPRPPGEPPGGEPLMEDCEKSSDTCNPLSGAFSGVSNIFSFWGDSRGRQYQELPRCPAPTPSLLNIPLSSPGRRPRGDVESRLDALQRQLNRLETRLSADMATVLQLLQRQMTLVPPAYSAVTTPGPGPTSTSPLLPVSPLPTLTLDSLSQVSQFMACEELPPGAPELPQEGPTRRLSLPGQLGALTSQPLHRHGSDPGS

In the case of `CS(=O)(=O)Nc1ccc(OCC(=O)NCCNc2ccc(Cl)c(Cl)c2)cc1`, the inhibition in data set [1] was determined as 78%; in data set [15], 88%. Besides, the IC50 (commonly the concentration that inhibits the measured activity by half) in data set [2] was found to be 58 µM; in data set [3] it was 107 µM; in data set [7] it was 57 nM. Besides, the inhibition result (in [4]; in [5]; with Oocyte) was “inactive” in each case. Moreover, in data set [6], the inhibition entry is “Active”. Also, the Papp – broadly, a coefficient for how fast a substance crosses the barrier – in the data set on MDCK is on record as 63.2 ×10⁻⁶ cm/s. Moreover, the % response in [8] worked out at 92%; in data set [9] it was 16%; in data set [10] it was 98%; in data set [11], 91%; in [12], 101%; in data set [13], 99%. Affinity in data set [14] was put at a Ki of 119 nM. Besides, the inhibition at 10 µM at hERG (KCNH2) was found to be 43%.
